The species entered for data set [1] is Homo sapiens. In words: Inhibition of P-gp-mediated paclitaxel resistance in human LCC6MDR cells assessed as fold decrease in paclitaxel IC50 for cytotoxic activity at 1 uM after 5 days by MTS assay relative to parental cells. Format: cell-based.
Data set [2] is filed under the species Homo sapiens. Kind of data set: Inhibition of P-gp-mediated paclitaxel resistance in human LCC6MDR cells assessed as fold decrease in paclitaxel IC50 for cytotoxic activity at 0.5 uM after 5 days by MTS assay relative to parental cells. Format: cell-based.
For the next data set, the system named is MDR. Kind of data set: Cytotoxicity against human MDA435/LCC6MDR cells expressing MDR after 72 hrs. It counts as functional, cell-based. In a few lines: (§1)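 Cells seeded at 1 × 10⁴ per well in supplemented DMEM and given graded doses of dimer for 72 h at 37 °C, 5% CO₂. Survival measured and IC50 derived. N = 1–3 independent experiments, mean ± SEM.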
Data set [3] in a line: Cytotoxicity against human LCC-6 cells after 72 hrs. It counts as functional, cell-based. The settings on record: LCC-6, 72 h. Summed up: as §1
A further data set relates to L929. In words: Cytotoxicity against mouse L929 cells after 72 hrs. It counts as cell-based. The settings on record: L929, 72 h. Summed up: as §1
A short description of data set [4]: Therapeutic index, ratio of IC50 for L929 cells to EC50 for reversing paclitaxel resistance in human MDA435/LCC6MDR cells. Format: cell-based. The settings on record: L929 cells (IC50) and MDA435/LCC6MDR cells (EC50).
Data set [5] is described as follows: Reversal of P-gp-mediated paclitaxel-resistance in human LCC6MDR cells after 5 days by MTS assay. It counts as cell-based. The settings on record: 120 h.
The target of data set [6] is ATP-dependent translocase ABCB1 (Homo sapiens, UniProt P08183). In words: Inhibition of P-gp overexpressed in human MDA435/LCC6MDR cells assessed as accumulation of doxorubicin after 150 mins by fluorescence spectrophotometric analysis. It counts as cell-based. The settings on record: 2.5 h. In a few lines: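 1 × 10⁶ LCC6MDR or LCC6 cells incubated with 20 μM DOX and graded modulator for 150 min at 37 °C, with 0.4% DMSO as negative control. Cells washed and lysed in 0.75 M HCl, 0.2% Triton X-100 in isopropanol. DOX fluorescence read at ex 460/em 610 nm. N = 2–5.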
ATP-dependent translocase ABCB1, sequence (P08183 whole entry): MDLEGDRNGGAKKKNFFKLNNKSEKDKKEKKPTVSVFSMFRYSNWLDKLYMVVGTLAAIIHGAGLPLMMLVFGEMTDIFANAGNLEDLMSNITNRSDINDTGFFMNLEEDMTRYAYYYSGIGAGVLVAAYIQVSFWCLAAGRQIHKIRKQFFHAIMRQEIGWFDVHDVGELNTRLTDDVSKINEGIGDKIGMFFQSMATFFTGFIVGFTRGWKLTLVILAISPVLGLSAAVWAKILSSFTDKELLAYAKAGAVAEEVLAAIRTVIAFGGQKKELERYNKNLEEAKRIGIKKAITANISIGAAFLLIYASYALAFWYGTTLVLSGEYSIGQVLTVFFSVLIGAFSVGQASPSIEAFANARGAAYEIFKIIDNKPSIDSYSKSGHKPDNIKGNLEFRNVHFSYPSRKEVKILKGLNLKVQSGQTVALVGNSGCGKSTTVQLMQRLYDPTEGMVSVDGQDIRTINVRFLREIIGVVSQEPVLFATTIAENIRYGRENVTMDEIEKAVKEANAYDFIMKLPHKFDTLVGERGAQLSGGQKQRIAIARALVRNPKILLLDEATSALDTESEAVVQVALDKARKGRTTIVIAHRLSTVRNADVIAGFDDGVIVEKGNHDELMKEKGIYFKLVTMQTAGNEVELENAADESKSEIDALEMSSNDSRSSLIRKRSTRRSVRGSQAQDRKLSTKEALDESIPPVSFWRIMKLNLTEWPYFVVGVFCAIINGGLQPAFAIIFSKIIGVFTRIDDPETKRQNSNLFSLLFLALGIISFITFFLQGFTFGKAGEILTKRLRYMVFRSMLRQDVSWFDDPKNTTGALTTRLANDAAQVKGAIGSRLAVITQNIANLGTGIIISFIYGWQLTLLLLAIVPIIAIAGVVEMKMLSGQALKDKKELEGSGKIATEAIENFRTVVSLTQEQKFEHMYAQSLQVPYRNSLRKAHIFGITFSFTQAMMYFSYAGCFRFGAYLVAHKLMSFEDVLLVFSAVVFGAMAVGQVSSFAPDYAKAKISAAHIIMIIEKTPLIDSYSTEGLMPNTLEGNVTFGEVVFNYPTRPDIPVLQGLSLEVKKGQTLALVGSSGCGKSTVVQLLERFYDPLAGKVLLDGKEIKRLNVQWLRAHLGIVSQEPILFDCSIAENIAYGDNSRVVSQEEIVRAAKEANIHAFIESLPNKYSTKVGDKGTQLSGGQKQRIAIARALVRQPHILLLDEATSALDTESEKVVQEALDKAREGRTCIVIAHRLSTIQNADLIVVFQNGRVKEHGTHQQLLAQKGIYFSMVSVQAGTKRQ

Structures are written as SMILES. pEC50, pIC50: −log10 of the molar value. ≈ marks a conversion by molar mass, not a printed value.

On to `O=c1cc(-c2ccc(OCCOCCN(CCOCCOc3ccc(-c4cc(=O)c5ccccc5o4)cc3)Cc3cccc(F)c3)cc2)oc2ccccc12`, for which the Ratio in the data set listed under Homo sapiens [1] came to 118; in the data set listed under Homo sapiens [2] it was 36.5. The pIC50 in the data set with MDR is under 4.00; in data set [3], under 4.00; in the data set with L929, under 4.06. In data set [4], the selectivity ratio is over 337. Moreover, in data set [5], the negative-log EC50 (pEC50) was 6.59.

As for `O=c1cc(-c2ccc(OCCOCCN(CCCc3ccccc3)CCOCCOc3ccc(-c4cc(=O)c5ccccc5o4)cc3)cc2)oc2ccccc12`, the Ratio in the data set listed under Homo sapiens [1] stood at 56.7; in the data set listed under Homo sapiens [2] it was 12.5. The pIC50 is under 4.00 with MDR, under 4.00 in data set [3] and 5.02 in the data set on L929. The selectivity ratio in data set [4] worked out at 38. Moreover, in data set [5], the pEC50 is 6.60.

Consider `CC(C)(C)OC(=O)N(CCOCCOc1ccc(-c2cc(=O)c3ccccc3o2)cc1)CCOCCOc1ccc(-c2cc(=O)c3ccccc3o2)cc1`, for which the Ratio came to 69.6 in the data set listed under Homo sapiens [1] and 11.1 in the data set listed under Homo sapiens [2]. In addition, the figures for the pIC50 (in the data set with MDR; in data set [3]; with L929) were 5.21, 5.10 and 4.95, respectively. In data set [4], the selectivity ratio worked out at 34.7. Also, in data set [5], the pEC50 was 6.49.

On to `CCN(CCOCCOc1ccc(-c2cc(=O)c3ccccc3o2)cc1)CCOCCOc1ccc(-c2cc(=O)c3ccccc3o2)cc1`, for which the values for the Ratio in the data set filed under Homo sapiens [1] and in the data set listed under Homo sapiens [2] were 95.7 and 26.9, respectively. For the same molecule, the results for the pIC50 (with MDR; in data set [3]; with L929) were 4.76, 4.99 and 5.16, respectively. Moreover, the selectivity ratio in data set [4] stood at 34.5. Further, the pEC50 in data set [5] is 6.70.

For the molecule `O=c1cc(-c2ccc(OCCOCCN(CCOCCOc3ccc(-c4cc(=O)c5ccccc5o4)cc3)Cc3ccccc3F)cc2)oc2ccccc12`, the Ratio was determined as 102 in the data set listed under Homo sapiens [1] and 43.7 in the data set filed under Homo sapiens [2]. For the same molecule, the pIC50 (in the data set on MDR; in data set [3]; in the data set with L929) was under 4.00 each time. Moreover, the selectivity ratio in data set [4] is over 559. Further, in data set [5], the pEC50 was 6.75.

For `O=c1cc(-c2ccc(OCCOCCN(CCOCCOc3ccc(-c4cc(=O)c5ccccc5o4)cc3)Cc3ccc(C(F)(F)F)cc3)cc2)oc2ccccc12`, the results for the Ratio in the data set filed under Homo sapiens [1] and in the data set filed under Homo sapiens [2] were 90.1 and 37.3, respectively. The values for the pIC50 (with MDR; in data set [3]; in the data set on L929) were under 4.00, under 4.00 and 4.49, respectively. In addition, the selectivity ratio in data set [4] was found to be 218. For the same molecule, in data set [5], the pEC50 was 6.82.

As for `CS(=O)(=O)N(CCOCCOc1ccc(-c2cc(=O)c3ccccc3o2)cc1)CCOCCOc1ccc(-c2cc(=O)c3ccccc3o2)cc1`, the Ratio amounted to 20.1 in the data set listed under Homo sapiens [1] and 12.8 in the data set filed under Homo sapiens [2]. The negative-log IC50 (pIC50) was 4.37 in the data set on MDR, 4.56 in data set [3] and 4.87 with L929.

On to `COc1ccc(CCN(C)CCCC(C#N)(c2ccc(OC)c(OC)c2)C(C)C)cc1OC` (stereo not given), for which, in data set [6], the MIC was found to be 8 µM (≈ 3.64 µg/mL) and the “inhibition (INH)” value is “Dose-dependent effect”.

Consider `Cc1ccc2oc(-c3ccc(OCCOCCN(CCOCCOc4ccc(-c5cc(=O)c6cc(C)ccc6o5)cc4)C(=O)OC(C)(C)C)cc3)cc(=O)c2c1`, for which the results for the Ratio in the data set listed under Homo sapiens [1] and in the data set filed under Homo sapiens [2] were 139 and 9.6, respectively. In addition, the negative logarithm of the IC50 (pIC50) (in the data set with MDR; in data set [3]; in the data set on L929) was under 4.00 throughout.

In the case of `O=c1cc(-c2ccc(OCCOCCN(CCO)CCOCCOc3ccc(-c4cc(=O)c5ccccc5o4)cc3)cc2)oc2ccccc12`, the figures for the Ratio in the data set filed under Homo sapiens [1] and in the data set filed under Homo sapiens [2] were 32.6 and 5, respectively. The pIC50 with MDR is 4.83; in data set [3], 4.97; in the data set with L929 it was 5.16.

As to `O=c1cc(-c2ccc(OCCOCCN(CCOCCOc3ccc(-c4cc(=O)c5ccccc5o4)cc3)Cc3ccc([N+](=O)[O-])cc3)cc2)oc2ccccc12`, the Ratio came out at 128 in the data set listed under Homo sapiens [1] and 43.7 in the data set filed under Homo sapiens [2]. Besides, the pIC50 in the data set with MDR was under 4.05; in data set [3] it was 4.06; in the data set with L929 it was 4.06. Moreover, the selectivity ratio in data set [4] stood at 466. The pEC50 in data set [5] was 6.72.

In the case of `O=c1cc(-c2ccc(OCCOCCNCCOCCOc3ccc(-c4cc(=O)c5ccccc5o4)cc3)cc2)oc2ccccc12`, the Ratio was 139 in the data set filed under Homo sapiens [1] and 72.9 in the data set filed under Homo sapiens [2]. Further, the results for the pIC50 (in the data set on MDR; in data set [3]; in the data set on L929) were 5.62, 5.48 and 5.23, respectively. Moreover, in data set [4], the selectivity ratio was 19.3. Moreover, the pEC50 in data set [5] is 6.52.

Consider `O=c1cc(-c2ccc(OCCOCCNCCOCCOc3ccc(-c4cc(=O)c5cc(F)ccc5o4)cc3)cc2)oc2ccc(F)cc12`, for which the Ratio was determined as 109 in the data set filed under Homo sapiens [1] and 72.9 in the data set filed under Homo sapiens [2]. The pIC50 is 5.48 with MDR, 5.28 in data set [3] and 5.24 with L929.

For the molecule `COc1cc(-c2cc(=O)c3ccccc3o2)ccc1OCCOCCN(CCOCCOc1ccc(-c2cc(=O)c3ccccc3o2)cc1OC)C(=O)OC(C)(C)C`, the Ratio in the data set listed under Homo sapiens [1] came to 16.8; in the data set listed under Homo sapiens [2], 8.7. The pIC50 is 5.16 in the data set on MDR, 5.08 in data set [3] and 4.48 in the data set on L929.

On to `O=C1c2ccccc2C(=O)N1CCN(CCOCCOc1ccc(-c2cc(=O)c3ccccc3o2)cc1)CCOCCOc1ccc(-c2cc(=O)c3ccccc3o2)cc1`, for which the Ratio in the data set listed under Homo sapiens [1] came to 118; in the data set listed under Homo sapiens [2], 9.6. Besides, the pIC50 is 5.31 with MDR, 5.07 in data set [3] and 4.77 with L929.

For `O=c1cc(-c2ccc(OCCOCCN(CCOCCOc3ccc(-c4cc(=O)c5ccccc5o4)cc3)Cc3ccncc3)cc2)oc2ccccc12`, the Ratio in the data set listed under Homo sapiens [1] is 27.8; in the data set filed under Homo sapiens [2] it was 6.9. Also, the figures for the pIC50 (in the data set on MDR; in data set [3]; with L929) were under 4.00, under 4.00 and 4.58, respectively.

For `CC(C)(C)CC(=O)N(CCOCCOc1ccc(-c2cc(=O)c3ccccc3o2)cc1)CCOCCOc1ccc(-c2cc(=O)c3ccccc3o2)cc1`, the Ratio turned out to be 72.9 in the data set filed under Homo sapiens [1] and 18.9 in the data set listed under Homo sapiens [2]. Further, the pIC50 (in the data set on MDR; in data set [3]; in the data set with L929) was under 4.00 throughout.

In the case of `O=c1c(OCc2ccccc2)c(-c2ccc(OCCOCCNCCOCCOc3ccc(-c4oc5ccccc5c(=O)c4OCc4ccccc4)cc3)cc2)oc2ccccc12`, the Ratio in the data set filed under Homo sapiens [1] is 128; in the data set listed under Homo sapiens [2], 54.7. For the same molecule, the pIC50 with MDR was 5.36; in data set [3], 5.37; with L929, 5.38.

In the case of `O=c1cc(-c2ccc(OCCOCCN(CCOCCOc3ccc(-c4cc(=O)c5ccccc5o4)cc3)Cc3cc(F)c(F)c(F)c3)cc2)oc2ccccc12`, the figures for the Ratio in the data set filed under Homo sapiens [1] and in the data set listed under Homo sapiens [2] were 80.6 and 3.3, respectively. In addition, the pIC50 is under 4.00 in the data set on MDR, under 4.12 in data set [3] and under 4.00 with L929.

Take `Cc1ccc2oc(-c3ccc(OCCOCCNCCOCCOc4ccc(-c5cc(=O)c6cc(C)ccc6o5)cc4)cc3)cc(=O)c2c1`: the Ratio in the data set filed under Homo sapiens [1] was found to be 139; in the data set listed under Homo sapiens [2] it was 13.9. Also, the pIC50 with MDR was 5.15; in data set [3], 5.12; with L929, 5.22.

As to `COC(=O)c1ccc(CN(CCOCCOc2ccc(-c3cc(=O)c4ccccc4o3)cc2)CCOCCOc2ccc(-c3cc(=O)c4ccccc4o3)cc2)cc1`, the Ratio in the data set filed under Homo sapiens [1] stood at 18.9; in the data set listed under Homo sapiens [2], 2.1. Also, the pIC50 in the data set with MDR was 4.19; in data set [3] it was 4.48; in the data set with L929 it was 4.94.

In the case of `O=c1cc(-c2ccc(OCCOCCN(CCOCCOc3ccc(-c4cc(=O)c5ccccc5o4)cc3)Cc3ccc(F)cc3)cc2)oc2ccccc12`, the Ratio in the data set filed under Homo sapiens [1] was found to be 109; in the data set filed under Homo sapiens [2] it was 31.2. For the same molecule, the pIC50 in the data set with MDR was under 4.08; in data set [3], under 4.00; with L929, 4.71. Moreover, in data set [4], the selectivity ratio turned out to be 77.3. Moreover, in data set [5], the pEC50 was 6.59.

Regarding `O=c1cc(-c2ccc(OCCOCCN(CCOCCOc3ccc(-c4cc(=O)c5ccccc5o4)cc3)Cc3ccccn3)cc2)oc2ccccc12`, the figures for the Ratio in the data set filed under Homo sapiens [1] and in the data set listed under Homo sapiens [2] were 95.7 and 15.8, respectively. The pIC50 was 4.53 in the data set with MDR, 5.00 in data set [3] and 5.00 with L929.

Turning to `COc1cccc2oc(-c3ccc(OCCOCCN(CCOCCOc4ccc(-c5cc(=O)c6c(OC)cccc6o5)cc4)C(=O)OC(C)(C)C)cc3)cc(=O)c12`, the Ratio came out at 109 in the data set filed under Homo sapiens [1] and 14.9 in the data set filed under Homo sapiens [2]. Moreover, the results for the pIC50 (in the data set with MDR; in data set [3]; with L929) were 5.27, 5.34 and 5.26, respectively.

As to `O=c1cc(-c2ccc(OCCOCCN(CCOCCOc3ccc(-c4cc(=O)c5ccccc5o4)cc3)Cc3ccc(F)c(F)c3)cc2)oc2ccccc12`, the values for the Ratio in the data set listed under Homo sapiens [1] and in the data set filed under Homo sapiens [2] were 109 and 49.3, respectively. Besides, the results for the pIC50 (with MDR; in data set [3]; with L929) were 4.47, 4.49 and 4.37, respectively.

Values taken from ChEMBL document CHEMBL2203168, “Amine linked flavonoid dimers as modulators for P-glycoprotein-based multidrug resistance: structure-activity relationship and mechanism of modulation” (J Med Chem, 2012).
